Reference: ChEMBL document CHEMBL1287654, “Anticancer activity of N-bis(trifluoromethyl)alkyl-N'-(polychlorophenyl) and N'-(1,2,4-triazolyl) ureas” (2010)

What was measured:
Format in all cases: functional
[1] = test system: MOLT-4; test: Growth inhibition of human MOLT4 cells after 48 hrs by sulforhodamine B assay; settings: MOLT-4, 48 h
Summary of the method: (§1)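 NCI 60-cell-line main test over a five-log dose range. GI50 is the molar concentration giving half-growth inhibition, reported as log molar. Subpanel values are median GI50 across that subpanel's lines. Where 50% inhibition was not reached within the tested interval, the highest tested concentration was used.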

[2] = test system: A549; test: Growth inhibition of human A549 cells after 48 hrs by sulforhodamine B assay; settings: A549, 48 h; summary of the method: as §1
[3] = test system: HOP-62; test: Growth inhibition of human HOP62 cells after 48 hrs by sulforhodamine B assay; settings: HOP-62, 48 h; summary of the method: as §1
[4] = test system: NCI-H522; test: Growth inhibition of human NCI-H522 cells after 48 hrs by sulforhodamine B assay; settings: NCI-H522, 48 h; summary of the method: as §1
[5] = test system: COLO 205; test: Growth inhibition of human COLO205 cells after 48 hrs by sulforhodamine B assay; settings: COLO 205, 48 h; summary of the method: as §1
[6] = test system: SW-620; test: Growth inhibition of human SW620 cells after 48 hrs by sulforhodamine B assay; settings: SW-620, 48 h
Summary of the method: (§2)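 NCI 60-cell-line main screen across nine tumor types, with five log dose range per compound. GI50 is the molar concentration giving half growth inhibition, reported as the log of the molar concentration that inhibits 50% net cell growth.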

[7] = test system: SF-268; test: Growth inhibition of human SF268 cells after 48 hrs by sulforhodamine B assay; settings: SF-268, 48 h; summary of the method: as §1
[8] = test system: LOX IMVI; test: Growth inhibition of human LOXIMVI cells after 48 hrs by sulforhodamine B assay; summary of the method: as §1
[9] = test system: M14; test: Growth inhibition of human M14 cells after 48 hrs by sulforhodamine B assay; settings: M14, 48 h; summary of the method: as §1
[10] = test system: OVCAR-3; test: Growth inhibition of human OVCAR-3 cells after 48 hrs by sulforhodamine B assay; settings: OVCAR-3, 48 h; summary of the method: as §1
[11] = test system: 786-0; test: Growth inhibition of human 786-0 cells after 48 hrs by sulforhodamine B assay; settings: 786-0, 48 h; summary of the method: as §1
[12] = test system: RXF 393; test: Growth inhibition of human RXF393 cells after 48 hrs by sulforhodamine B assay; settings: RXF 393, 48 h; summary of the method: as §1
[13] = test system: SN12C; test: Growth inhibition of human SN12C cells after 48 hrs by sulforhodamine B assay; summary of the method: as §2
[14] = test system: UO-31; test: Growth inhibition of human UO31 cells after 48 hrs by sulforhodamine B assay; settings: UO-31, 48 h; summary of the method: as §2
[15] = test system: NCI/ADR-RES; test: Growth inhibition of human NCI/ADR-RES cells after 48 hrs by sulforhodamine B assay; summary of the method: as §1
[16] = Growth inhibition of human Hs 578T cells after 48 hrs by sulforhodamine B assay; summary of the method: as §1
[17] = test system: MDA-N; test: Growth inhibition of human MDA-N cells after 48 hrs by sulforhodamine B assay; summary of the method: as §1
[18] = test system: T47D; test: Growth inhibition of human T47D cells after 48 hrs by sulforhodamine B assay; summary of the method: as §2
[19] = test system: SF-268; test: Growth inhibition of human SF268 cells assessed as cell growth at 100 uM after 48 hrs by sulforhodamine B assay relative to control; settings: SF-268, 48 h, read-out: Activity
Summary of the method: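 One-dose pre-test on MCF7, NCI-H460 and SF-268. Cells were inoculated and pre-incubated on a microtiter plate, then given a single 10^-4 M dose and incubated 48 h. Growth was read spectrophotometrically and expressed as percent of untreated control cells; negative values indicate cell kill.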

[20] = Growth inhibition of human renal cancer cell after 48 hrs by sulforhodamine B assay; settings: Cancer cell lines
Summary of the method: (§3)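 Subpanel median growth inhibitory concentration: the average sensitivity of each tumor-type subpanel of the NCI 60-cell-line panel, derived from per-cell-line GI50 values. GI50 values came from a five log dose range and are expressed as log molar concentration for 50% net growth inhibition.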

[21] = Growth inhibition of human prostate cancer cell after 48 hrs by sulforhodamine B assay; settings: Cancer cell lines; summary of the method: as §3
[22] = test system: CCRF-CEM; test: Growth inhibition of human CCRF-CEM cells after 48 hrs by sulforhodamine B assay; summary of the method: as §1
[23] = test system: EKVX; test: Growth inhibition of human EKVX cells after 48 hrs by sulforhodamine B assay; summary of the method: as §1
[24] = test system: NCI-H322M; test: Growth inhibition of human NCI-H322M cells after 48 hrs by sulforhodamine B assay; summary of the method: as §1
[25] = test system: HCT-15; test: Growth inhibition of human HCT15 cells after 48 hrs by sulforhodamine B assay; settings: HCT-15, 48 h; summary of the method: as §1
[26] = test system: U-251; test: Growth inhibition of human U251 cells after 48 hrs by sulforhodamine B assay; settings: U-251, 48 h; summary of the method: as §2
[27] = test system: OVCAR-8; test: Growth inhibition of human OVCAR8 cells after 48 hrs by sulforhodamine B assay; settings: OVCAR-8, 48 h; summary of the method: as §1

CC(NC(=O)Nc1cc(Cl)ccc1Cl)(C(F)(F)F)C(F)(F)F
GI50 [1]: 9.55 µM
GI50 [2]: 5.62 µM
GI50 [3]: 63.1 µM
GI50 [4]: 3.09 µM
GI50 [5]: 4.17 µM
GI50 [6]: > 100 µM
GI50 [7]: 72.4 µM
GI50 [8]: 7.76 µM
GI50 [9]: > 100 µM
GI50 [10]: 4.17 µM
GI50 [11]: 9.77 µM
GI50 [12]: 77.6 µM
GI50 [13]: 8.71 µM
GI50 [14]: 2.4 µM
GI50 [15]: 5.89 µM
GI50 [16]: 3.16 µM
GI50 [17]: > 100 µM
GI50 [18]: 3.47 µM
growth at 100 µM [19]: 50%
GI50 [20]: 15.1 µM
GI50 [21]: 5.75 µM

CCC(NC(=O)Nc1cc(Cl)ccc1Cl)(C(F)(F)F)C(F)(F)F
GI50 [22]: 4.07 µM
GI50 [1]: 3.72 µM
GI50 [2]: 3.47 µM
GI50 [23]: 3.16 µM
GI50 [3]: 10.7 µM
GI50 [24]: 1.78 µM
GI50 [4]: 2.82 µM
GI50 [5]: 1.82 µM
GI50 [25]: 4.07 µM
GI50 [6]: 5.25 µM
GI50 [7]: 4.79 µM
GI50 [26]: 2.95 µM
GI50 [8]: 4.07 µM
GI50 [9]: 5.13 µM
GI50 [10]: 3.09 µM
GI50 [27]: 5.25 µM
GI50 [11]: 4.37 µM
GI50 [12]: 10 µM
GI50 [13]: 2.82 µM
GI50 [14]: 2.63 µM
GI50 [15]: 4.17 µM
GI50 [16]: 5.25 µM
GI50 [17]: 4.17 µM
growth at 100 µM [19]: -99%
GI50 [20]: 3.89 µM
GI50 [21]: 3.16 µM
